Assay results reported in ChEMBL document CHEMBL2439968, “Spectroscopic identification and anti-biofilm properties of polar metabolites from the medicinal plant Helichrysum italicum against Pseudomonas aeruginosa” (2013).
The source made the active and inactive calls. The rule behind the calls is not given here.

Columns and labels:
Pseudomonas aeruginosa [1] = experiment: Antimicrobial activity against Pseudomonas aeruginosa PaM02 assessed as growth inhibition at 0.315 umol/ml by microtitre plate reader analysis; format: functional
Outline: (§1)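 Clinical mucoid strain grown overnight in LB broth at 37 °C and diluted with saline to OD600 around 1, then 100-fold. Compound in LB was added to an equal volume of cells, giving a final 5.0 × 10^5 CFU/ml and 128 µg/ml compound. Negative control was LB plus the matching DMSO level, with sterility and no-compound wells. Growth was read as turbidity at 600 nm; tobramycin served as positive control.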

Pseudomonas aeruginosa [2] = experiment: Bactericidal activity against Pseudomonas aeruginosa PaM02 at 128 ug/ml after 8 hrs by time kill analysis (reference value: 2.322 log10 CFU/ml); format: functional
Pseudomonas aeruginosa [3] = experiment: Bactericidal activity against Pseudomonas aeruginosa PaM02 at 128 ug/ml after 4 hrs by time kill analysis (reference value: 2.322 log10 CFU/ml); format: functional
Pseudomonas aeruginosa [4] = experiment: Bactericidal activity against Pseudomonas aeruginosa PaM02 at 128 ug/ml after 24 hrs by time kill analysis (reference value: 2.322 log10 CFU/ml); format: functional
Pseudomonas aeruginosa [5] = experiment: Bactericidal activity against Pseudomonas aeruginosa PaM02 at 128 ug/ml after 16 hrs by time kill analysis (reference value: 2.322 log10 CFU/ml); format: functional
Pseudomonas aeruginosa [6] = experiment: Antimicrobial activity against Pseudomonas aeruginosa PaM02 at > 128 ug/ml by microtitre plate reader analysis; format: functional, organism-based; outline: as §1
Pseudomonas aeruginosa [7] = experiment: Antimicrobial activity against Pseudomonas aeruginosa PaM02 biofilm at 128 ug/ml after 24 hrs by crystal violet staining-based ELISA reader analysis; format: functional; conditions: PaM02, 24 h
Outline: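 Preformed biofilm was grown from 100 µL of 1.0 × 10^7 CFU/ml inoculum for 24 h at 37 °C in polystyrene wells. Planktonic cells were removed and wells rinsed with PBS. Compound at 128 µg/ml final in LB was added for a further 24 h at 37 °C. Biofilm was stained with 1% crystal violet, destained with 95% ethanol and read at 570 nm. Reduction = [(Ac−At)/Ac] × 100 versus LB/DMSO controls.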

Pseudomonas aeruginosa [8] = experiment: Antimicrobial activity against Pseudomonas aeruginosa PaM02 assessed as growth inhibition at 0.323 umol/ml by microtitre plate reader analysis; format: functional; outline: as §1
Pseudomonas aeruginosa [9] = experiment: Inhibition of biofilm formation of Pseudomonas aeruginosa PaM02 at 128 ug/ml after 24 hrs by crystal violet staining-based ELISA reader analysis; format: functional; conditions: PaM02, 24 h
Outline: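 Prevention assay: compound at 128 µg/ml final in LB was incubated in polystyrene wells overnight at 4 °C, aspirated, and wells washed with PBS. Wells were seeded with 100 µL of 1.0 × 10^7 CFU/ml inoculum and incubated 24 h at 37 °C. Biofilm was stained with 1% crystal violet, destained with 95% ethanol and read at 570 nm. Inhibition = [(Ac−At)/Ac] × 100 versus LB-preincubated controls.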

Pseudomonas aeruginosa [10] = experiment: Antimicrobial activity against Pseudomonas aeruginosa PaM02 assessed as growth inhibition at 0.008 umol/ml by microtitre plate reader analysis; format: functional; outline: as §1
Pseudomonas aeruginosa [11] = experiment: Antimicrobial activity against Pseudomonas aeruginosa PaM02 assessed as growth inhibition at 0.245 umol/ml by microtitre plate reader analysis; format: functional; outline: as §1

For COc1cc(/C=C/c2ccc(O[C@@H]3O[C@H](CO)[C@@H](O)[C@H](O)[C@H]3O)cc2)oc(=O)c1, the “growth inhibition (GI)” value (Pseudomonas aeruginosa [1]) was 53%, the Activity (Pseudomonas aeruginosa [2]) was 1.103 log10CFU/ml and the Activity (Pseudomonas aeruginosa [3]) was 1.157 log10CFU/ml. The Activity (Pseudomonas aeruginosa [4]) was 1.045 log10CFU/ml and the Activity (Pseudomonas aeruginosa [5]) was 1.055 log10CFU/ml.
For O=C(/C=C/c1ccc(O)c(O)c1)O[C@@H]1C[C@](O)(C(=O)O)C[C@@H](OC(=O)/C=C/c2ccc(O)c(O)c2)[C@H]1O, the Activity (Pseudomonas aeruginosa [6]) was “inactive”.
With C=C(CO)[C@@H]1Oc2ccc(C(C)=O)cc2[C@@H]1O[C@@H]1O[C@H](CO)[C@@H](O)[C@H](O)[C@H]1O the inhibition at 128 µg/mL (Pseudomonas aeruginosa [7]) was 9% and the Activity (Pseudomonas aeruginosa [6]) was “inactive”.
COc1cc(/C=C/c2ccc(O[C@@H]3O[C@H](COC(=O)CC(C)(O)CC(=O)O)[C@@H](O)[C@H](O)[C@H]3O)cc2)oc(=O)c1 (some centres undefined) was tested, and the Activity (Pseudomonas aeruginosa [6]) was “inactive”.
In the case of COc1cc(/C=C/c2ccc(O[C@@H]3O[C@H](COC(=O)CC(=O)O)[C@@H](O)[C@H](O)[C@H]3O)cc2)oc(=O)c1, the Activity (Pseudomonas aeruginosa [6]) was “inactive”.
O=C1OCc2cc(O)cc(O[C@@H]3O[C@H](CO)[C@@H](O)[C@H](O)[C@H]3O)c21 was tested, and the Activity (Pseudomonas aeruginosa [6]) was “inactive”.
With COc1cc2c(c(O[C@@H]3O[C@H](CO)[C@@H](O)[C@H](O)[C@H]3O)c1)C(=O)OC2 the Activity (Pseudomonas aeruginosa [6]) was “inactive”.
With C=C(CO[C@@H]1O[C@H](CO)[C@@H](O)[C@H](O)[C@H]1O)[C@@H]1Oc2ccc(C(C)=O)cc2[C@@H]1O the Activity (Pseudomonas aeruginosa [2]) was 1.974 log10CFU/ml, the Activity (Pseudomonas aeruginosa [3]) was 2.136 log10CFU/ml and the inhibition at 128 µg/mL (Pseudomonas aeruginosa [7]) was 16%. The “growth inhibition (GI)” value (Pseudomonas aeruginosa [8]) was 17%, the Activity (Pseudomonas aeruginosa [4]) was 1.881 log10CFU/ml and the Activity (Pseudomonas aeruginosa [5]) was 1.927 log10CFU/ml.
COc1cc(=O)oc([C@H]2[C@H](c3ccc(O[C@@H]4O[C@H](CO)[C@@H](O)[C@H](O)[C@H]4O)cc3)[C@H](c3cc(OC)cc(=O)o3)[C@H]2c2ccc(O[C@@H]3O[C@H](CO)[C@@H](O)[C@H](O)[C@H]3O)cc2)c1 was tested, and the Activity (Pseudomonas aeruginosa [6]) was “inactive”.
For O=C(/C=C/c1ccc(O)c(O)c1)O[C@@H]1C[C@](O)(C(=O)O)C[C@@H](O)[C@H]1O [CHLOROGENIC ACID], the inhibition at 128 µg/mL (Pseudomonas aeruginosa [9]) was 45% and the Activity (Pseudomonas aeruginosa [6]) was “inactive”.
In the case of NC[C@H]1O[C@H](O[C@H]2[C@H](O)[C@@H](O[C@H]3O[C@H](CO)[C@@H](O)[C@H](N)[C@H]3O)[C@H](N)C[C@@H]2N)[C@H](N)C[C@@H]1O [TOBRAMYCIN], the “growth inhibition (GI)” value (Pseudomonas aeruginosa [10]) was 100%.
COc1cc([C@H]2Oc3c(OC)cc(CCCO)cc3[C@@H]2CO)ccc1O[C@@H]1O[C@H](CO)[C@@H](O)[C@H](O)[C@H]1O was tested, and the Activity (Pseudomonas aeruginosa [2]) was 1.858 log10CFU/ml, the “growth inhibition (GI)” value (Pseudomonas aeruginosa [11]) was 21% and the Activity (Pseudomonas aeruginosa [3]) was 2.043 log10CFU/ml. The Activity (Pseudomonas aeruginosa [4]) was 1.765 log10CFU/ml and the Activity (Pseudomonas aeruginosa [5]) was 1.811 log10CFU/ml.
With COc1cc2c(c(O[C@@H]3O[C@H](COC(=O)CC(=O)O)[C@@H](O)[C@H](O)[C@H]3O)c1)C(=O)OC2 the inhibition at 128 µg/mL (Pseudomonas aeruginosa [7]) was 27% and the Activity (Pseudomonas aeruginosa [6]) was “inactive”.
